# This is a sample that favours compounds with a hit; in the whole collection about 8.2% have one here.
# HePTP inh: inhibitors of human HePTP phosphatase | P35236 | recombinant HePTP phosphatase activity, OD absorbance | inhibition, % at 20 µM | hit rate 0.64% among 110,000; in the data active = inhibition above about 50%
# D1 allo mod: D1 dopamine receptor (human) allosteric modulation | HEK293 D1, CRE-luciferase, dopamine EC30 potentiation; actives deviate in either direction | B-score at 10 µM | hit rate 5.9% among 58,000 | AID 641;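 active = luminescence count or its row- and column-corrected plate score outside the 99.7% band of the plate's sample wells, on either side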
# M1 antag: antagonists of rat M1 muscarinic receptor; CHO-M1 cells, Fluo-4 calcium, ACh EC80 antagonist mode; hits give low values; B-score at 10 µM; hit rate 3.4% among 64,000;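 active = calcium fluorescence response, raw or row-and-column corrected B-score, differing from the plate sample mean either way at a set confidence level, mostly lower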
# Target sequence (P08482 whole entry, looked up): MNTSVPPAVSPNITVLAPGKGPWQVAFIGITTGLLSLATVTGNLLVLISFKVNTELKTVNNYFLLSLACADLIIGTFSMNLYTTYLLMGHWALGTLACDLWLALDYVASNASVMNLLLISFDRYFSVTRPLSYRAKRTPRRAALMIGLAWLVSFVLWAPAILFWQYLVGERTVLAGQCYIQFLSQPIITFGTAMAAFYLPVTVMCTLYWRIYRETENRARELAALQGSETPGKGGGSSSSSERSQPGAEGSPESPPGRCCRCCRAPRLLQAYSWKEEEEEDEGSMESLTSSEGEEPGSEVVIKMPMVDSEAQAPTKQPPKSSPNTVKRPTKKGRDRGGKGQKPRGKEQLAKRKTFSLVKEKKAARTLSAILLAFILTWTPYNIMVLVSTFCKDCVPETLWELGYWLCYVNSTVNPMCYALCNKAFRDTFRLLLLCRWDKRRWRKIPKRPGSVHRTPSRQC
# M1 ag: activates the M1 muscarinic receptor | CHO-M1 cells, Fluo-4 calcium fluorescence, agonist mode; hits give high values | B-score at 10 µM | hit rate 3% among 64,000 | AID 626;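 active = fluorescence rise, raw or as B-score row- and column-corrected plate score, outside the 99.7% band of its plate's samples, either direction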
# RORa activator: RORA (human) activation. P35398. hit rate 1.5% among 65,000. activation, % at 10 µM. CHO-K1 Gal4-RORA LBD luciferase reporter, luminescence; percent increase over mock-subtracted basal signal;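 active = activation above the mean of all tested compounds plus 3 SD, cut at about 49% in these data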
# SF1 activator: activates the human nuclear receptor SF-1 | CHO-K1 Gal4-SF-1 LBD luciferase reporter; % increase over DMSO SF-1-specific signal | activation, % at 10 µM | hit rate 1.9% among 65,000 | AID 522;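 active = activation above the mean activation of all tested compounds plus 3 SD, cut at about 50% in these data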
#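 material = CHO-K1 cells with Gal4–hSF-1 LBD chimera plus Gal4-driven luciferase | compound = 10 µM single point, 1% DMSO | incubation = 20 h compound exposure at 37 °C after 1 h cell settling | measured by = SteadyLite luciferase luminescence | evaluation = percent activation relative to DMSO median and mock-transfected background | control set = DMSO negative control and −SF1 background wells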
# Hits are given with their value; n = inactive; x = not tested or not shown.
SMILES,HePTP inh,D1 allo mod,M1 antag,M1 ag,RORa activator,SF1 activator
Cc1ccc(-n2c(SCC(N)=O)nc3c([nH]c4ccccc43)c2=O)cc1,n,-4.08,n,n,n,n
CCCOc1ccc(C(=O)Nc2ccc(N(C)C)cc2)cc1,n,n,n,n,56.1,n
COC(=O)C1C(=O)c2c([nH]c(C(=O)OC3CCCC3)c2C)CC1C (stereo not given),n,x,n,n,49.4,56.0
O=C1NN(c2ccccc2)C(=O)/C1=C\c1ccccc1O,n,x,x,x,x,x
COC(=O)c1ccccc1NC(=O)c1cnc2sccn2c1=O,n,n,n,n,n,n
CC(C)Oc1ccc(C(=O)Nc2ccc(N(C)C)cc2)cc1,n,n,n,n,n,n
CCOc1ccc2nc(SCC(=O)c3cccc([N+](=O)[O-])c3)sc2c1,n,x,x,x,x,x
C#CCOC(=O)c1ccccc1C(=O)n1nnc2ccccc21,n,n,n,-2.27,n,n
CCOCCCNS(=O)(=O)c1ccc2c(c1)CCN2C(C)=O,n,n,n,n,n,n
COCCn1c(NCc2ccc(C)cc2)nc2c1c(=O)[nH]c(=O)n2C,n,-3.34,n,n,n,n
COc1ccc(-c2nnc3ccc(SCC(=O)N4CCN(c5ccccc5)CC4)nn23)cc1OC,n,n,n,6.01,n,n
O=C1NN(c2ccc(I)cc2)C(=O)/C1=C\c1ccc(F)cc1,104.2,x,x,x,x,x
CCC(CC)C(=O)Nc1cc(NC(=O)C(CC)CC)cc(C(=O)O)c1,n,n,n,n,n,n
c1ccc(N2CCN(c3ccccc3)C2c2cccs2)cc1,n,n,n,n,58,n
N#CC1=C(N)Oc2c(sc3ccccc23)C1c1ccc(Br)o1 (stereo not given),n,x,x,x,x,x
CCOC(=O)c1sc(NC(=O)c2ccc3ncsc3c2)nc1C,n,x,n,n,n,76
O=C(/C=C/c1ccco1)Nc1cc(Cl)ccc1Cl,54.9,x,x,x,x,x
COc1ccc(OCCCOc2cccc(C)c2)cc1,n,x,x,x,x,x
CCc1ccc(NC2=NCC(=O)N2Cc2ccc3c(c2)OCO3)cc1,n,x,x,x,n,n
O=C(c1cccc(COc2ccc(Cl)cc2Cl)c1)N1CCN(c2ccccn2)CC1,n,n,n,n,n,75.5
O=C(c1cc(-c2ccc3c(c2)OCO3)on1)N1CCOCC1,n,-4.47,n,n,n,n
CC1=NN(c2ccc(C(=O)O)cc2)C(=O)/C1=C\c1cccs1,n,x,x,x,x,x
Cc1cc(C)c2nc(NC3=NCN(CCN4CCOCC4)CN3)nc(C)c2c1,n,n,n,n,n,n
Cn1c(/N=C/c2cc(Cl)ccc2O)nc2ccccc21,n,n,n,2.47,n,n
CCc1nnc(NC(=O)CSc2nnc3scc(-c4ccc(C)cc4)n23)s1,n,n,n,n,n,n
SMILES,HePTP inh,D1 allo mod,M1 antag,M1 ag,RORa activator,SF1 activator
O=C1CSC(c2cccs2)N1c1ccccc1 (stereo not given),n,n,n,n,n,n
O=C(CC(Nc1ccc(F)cc1)C(=O)O)c1ccccc1 (stereo not given),n,n,n,n,62.0,n
COc1ccccc1Nc1nc2ccccc2[nH]1,n,n,n,n,n,65.5
COc1ccc(-c2c(C)oc3cc(O)cc(O)c3c2=O)cc1OC,n,n,n,n,n,n
Cn1c(=N)c(S(=O)(=O)c2ccc(Cl)cc2)cc2c(=O)n3ccccc3nc21,n,4.8,n,n,n,n
c1ccc(C2=Nn3c(nnc3-c3ccccn3)SC2)cc1,n,x,n,n,n,n
CC#CCCCC(=O)Nc1cccc(C(=O)O)c1,n,n,n,n,56,n
CCn1ccnc1C(O)c1ccc(N(C)C)cc1 (stereo not given),n,x,n,n,n,n
O=C(Nc1cccc(-c2cn3ccccc3n2)c1)c1cnccn1,n,n,n,n,n,52
CC(=O)c1c(N)c(C#N)c(C)n1-c1ccc(Br)cc1,n,x,n,n,n,n
CCOC(=O)c1cnn(-c2sc(C(=O)OCC)c(C)c2C(=O)OCC)c1N,n,n,n,-3.41,n,n
CCCCC(=O)Nc1cc(NC(=O)CCCC)cc(C(=O)O)c1,n,-4.2,n,n,n,n
O=C(Nc1cccc([N+](=O)[O-])c1)c1cc(-c2ccco2)nc2ccccc12,103.0,x,x,x,x,x
Cc1cc(/C=N/NC(N)=O)c(C)n1-c1ccc(Cl)cc1,n,x,x,x,x,x
CCOc1ncccc1C(=O)OCC(=O)c1cc(C)n(Cc2ccco2)c1C,n,n,n,n,90.8,56.8
O=C(CSc1nc2c(cnn2-c2ccccc2)c(=O)[nH]1)N1CCOCC1,n,n,n,n,n,n
CC1=C(C(=O)Nc2ccccc2)C(c2ccccc2Cl)NC(=S)N1 (stereo not given),n,x,x,x,x,x
CCN(CC)C(=O)CSc1nnc(-c2ccccc2)n1N,n,n,2.4,n,n,n
COCCCNS(=O)(=O)c1ccc(OC)cc1,97.6,x,x,x,x,x
COc1ccc(CN2CCN(C3CCCCC3)CC2)cc1Br,n,x,x,x,x,x
CCN(CC)c1ccc(/C=N/N2C(=O)c3ccccc3C2=O)cc1,102,x,x,x,x,x
O=C(O)c1nc2ccccc2nc1C(=O)O,n,n,n,n,n,57.8
CC(=O)Oc1ccc(NC(=O)CC2Nc3cc(C)c(C)cc3NC2=O)cc1 (stereo not given),n,x,x,x,x,x
O=C(O)c1ccccc1C(=O)N1CCN(c2cccc(Cl)c2)CC1,n,x,x,x,n,n
CCCCN(C)CCCNC(=O)Cn1c(=O)sc2ccccc21,n,x,n,n,n,n
SMILES,HePTP inh,D1 allo mod,M1 antag,M1 ag,RORa activator,SF1 activator
C=CCNC(=O)c1c(NC(=O)c2ccccc2C)sc2c1CCCCC2,n,x,x,x,x,x
O=C(NCc1ccco1)c1ccc2ccccc2c1,n,n,n,n,67.5,n
c1coc(-c2nn3c(Cn4nnc5ccccc54)nnc3s2)c1,n,n,n,n,n,n
Cc1ccc(-c2nc(NC(=O)CSc3nnc4scc(-c5ccccc5)n34)ns2)cc1,n,n,n,n,n,n
COc1cccc(-c2nnc(NC(=O)C3CCCCC3)o2)c1,n,n,n,n,n,n
CCCC(=O)Nc1ccc(I)cc1Cl,n,x,x,x,x,x
O=C(Nc1nncs1)c1c(F)c(F)c(F)c(F)c1F,x,n,1,n,n,n
Cc1ccc(-c2nn(C)c(=O)c3ccccc23)cc1S(=O)(=O)N1CCCC1,n,n,n,n,n,n
COc1cc2cc(C(c3nnnn3C3CCCC3)N(C)C3CCCCC3)c(=O)[nH]c2cc1OC (stereo not given),n,n,n,n,n,n
Cc1sc2nc(SCC(=O)NCc3ccco3)n(C)c(=O)c2c1C,n,-2.59,n,n,n,n
CN1CCN(c2nc3ccccc3nc2N2CCN(C)CC2)CC1,n,x,x,x,x,x
